ChEMBL document CHEMBL1131041 (J Med Chem, 1998)

How the values were obtained:
[1] = target: T1, Delta-type opioid receptor (Rattus norvegicus, UniProt P33533); assay: Displacement of [3H]DADLE from morphine-insensitive Opioid receptor delta 1 (presence of 50 nM morphine) of rat brain membranes; assay type: cell membranes, Membrane
How it was run: (§1)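 Rat brain membranes pretreated with (+)-trans-[…], labelled with 2.0 nM [3H]DADLE, plus 50 nM morphine (δcx-2) or 300 nM DELT-II (δcx-1). Incubation 4–6 h at 25 °C in 10 mM Tris-HCl pH 7.4 with 100 mM NaCl, 3 mM MnCl2, 2 μM GTP, 5 mM 2-mercaptoethanol and protease inhibitors. 8–10 concentrations, twice.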

[2] = target: Opioid receptors; mu & delta (Homo sapiens) (UniProt P41143+P35372); assay: IC50 selectivity for mu receptor of guinea pig Ileum (GPI) and delta receptor of delta opioid receptor of mouse vas deferens (MVD) smooth muscle preparation; assay type: tissue-based
Opioid receptors; mu & delta (Homo sapiens), sequence (P35372 whole entry, looked up): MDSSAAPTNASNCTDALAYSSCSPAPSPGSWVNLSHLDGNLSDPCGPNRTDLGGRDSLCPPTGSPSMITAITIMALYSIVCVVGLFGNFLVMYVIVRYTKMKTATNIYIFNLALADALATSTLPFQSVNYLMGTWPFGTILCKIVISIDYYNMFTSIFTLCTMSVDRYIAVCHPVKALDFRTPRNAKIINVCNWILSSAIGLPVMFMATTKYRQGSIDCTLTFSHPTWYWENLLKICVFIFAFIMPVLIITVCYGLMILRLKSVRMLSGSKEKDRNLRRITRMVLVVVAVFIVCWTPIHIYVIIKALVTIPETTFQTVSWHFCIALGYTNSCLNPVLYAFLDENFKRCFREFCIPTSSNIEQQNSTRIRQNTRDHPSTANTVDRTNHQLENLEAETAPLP
Opioid receptors; mu & delta (Homo sapiens), sequence (P41143 whole entry, looked up): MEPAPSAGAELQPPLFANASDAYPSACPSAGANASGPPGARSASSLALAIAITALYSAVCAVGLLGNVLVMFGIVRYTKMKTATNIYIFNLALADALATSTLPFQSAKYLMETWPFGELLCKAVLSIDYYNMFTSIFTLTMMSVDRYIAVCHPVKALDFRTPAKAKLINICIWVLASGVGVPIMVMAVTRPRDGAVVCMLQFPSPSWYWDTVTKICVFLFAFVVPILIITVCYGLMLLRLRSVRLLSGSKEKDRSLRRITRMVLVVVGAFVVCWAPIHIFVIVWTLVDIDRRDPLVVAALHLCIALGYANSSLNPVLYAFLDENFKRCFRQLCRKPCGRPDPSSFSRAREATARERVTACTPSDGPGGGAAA
How it was run: (§2)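 Agonist action on electrically driven tissues at 37 °C: GPI (1 g tension, 0.4-ms pulses) and Mg-free MVD (0.5 g, 2-ms pulses), 0.1 Hz. Percent inhibition of contraction height read 10 min after 1 μM compound; for stronger agonists, IC50 from concentration–response curves (2–4 tissues, nonlinear least squares). Selectivity = GPI IC50/MVD IC50.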

Cavia porcellus = species on record: Cavia porcellus; assay: Partial agonist activity expressed as inhibition of contraction of guinea pig ileal longitudinal muscle myenteric plexus (GPI) at 1 uM conc.; assay type: functional, organism-based; conditions: Muscle tissue; how it was run: as §2
[3] = target: T2, Kappa-type opioid receptor (Cavia porcellus, UniProt P41144); assay: Displacement of [3H]U-69593 from Opioid receptor kappa 1 of guinea pig brain membranes (pretreated with BIT and FIT to block mu and delta sites)
T2 sequence (P41144 whole entry): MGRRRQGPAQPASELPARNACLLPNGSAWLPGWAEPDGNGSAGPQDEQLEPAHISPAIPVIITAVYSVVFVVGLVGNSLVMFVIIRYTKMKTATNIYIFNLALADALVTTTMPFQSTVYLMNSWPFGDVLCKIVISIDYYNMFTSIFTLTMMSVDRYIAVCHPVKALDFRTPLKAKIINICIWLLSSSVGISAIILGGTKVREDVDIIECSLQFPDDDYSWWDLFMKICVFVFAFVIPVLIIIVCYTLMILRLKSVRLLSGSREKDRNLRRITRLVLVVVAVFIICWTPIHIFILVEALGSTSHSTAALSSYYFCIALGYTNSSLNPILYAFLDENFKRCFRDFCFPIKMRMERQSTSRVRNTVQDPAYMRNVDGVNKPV
How it was run: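 Guinea pig brain membranes pretreated with BIT and FIT, labelled with [3H]U69,593. Incubation 4–6 h at 25 °C in 50 mM Tris-HCl pH 7.4 with protease inhibitors and 1 μg/mL captopril. Nonspecific binding with 1 μM U69,593. 8–10 concentrations, twice.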

[4] = Relative affinity for guinea pig kappa1 and rat delta receptors
Mu-type opioid receptor = Mu-type opioid receptor (Rattus norvegicus, UniProt P33535); assay: Displacement of [3H]DAMGO from Opioid receptor mu 1 of rat brain membranes; assay type: cell membranes, Membrane
Mu-type opioid receptor, sequence (P33535 whole entry): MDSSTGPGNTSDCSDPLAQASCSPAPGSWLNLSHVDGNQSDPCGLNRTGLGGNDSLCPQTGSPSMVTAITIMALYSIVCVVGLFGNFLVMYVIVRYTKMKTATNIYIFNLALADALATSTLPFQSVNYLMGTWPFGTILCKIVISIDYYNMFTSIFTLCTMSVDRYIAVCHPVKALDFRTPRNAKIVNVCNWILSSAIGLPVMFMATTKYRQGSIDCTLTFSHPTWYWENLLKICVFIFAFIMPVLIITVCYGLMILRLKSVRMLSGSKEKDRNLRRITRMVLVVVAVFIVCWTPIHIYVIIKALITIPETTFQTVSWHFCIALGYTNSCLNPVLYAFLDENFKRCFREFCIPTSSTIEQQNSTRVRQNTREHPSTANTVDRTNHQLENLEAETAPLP
How it was run: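 Rat brain membranes labelled with [3H]DAMGO. Incubation 4 h at 25 °C in 50 mM Tris-HCl pH 7.4 with protease inhibitor cocktail. Nonspecific binding defined with 20 μM levallorphan. 8–10 test concentrations, run twice; IC50 and slope factor derived.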

[5] = target: T1, Delta-type opioid receptor; assay: Displacement of [3H]DADLE from morphine-sensitive Opioid receptor delta 1 (presence of 300 nM DELT-II) of rat brain membranes; assay type: cell membranes, Membrane; how it was run: as §1
[6] = target: T2, Kappa-type opioid receptor; assay: Displacement of [125I]OXY from Opioid receptor kappa 2b of guinea pig brain membranes (pretreated with BIT(mu) and FIT(delta) and in the presence of (-)U50,488)
How it was run: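 Guinea pig brain membranes depleted of μ/δ sites by BIT and FIT, labelled with 0.01 nM [125I]IOXY in presence of 5 μM (−)U50,488. Incubation 4–6 h at 4 °C in 50 mM Tris-HCl pH 7.4 with 10 mM NaCl, protease inhibitors and 1 μg/mL captopril.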

[7] = target: Opioid receptors; mu & delta (Rattus norvegicus) (UniProt P33533+P33535); assay: Relative affinity for mu and delta receptors in rat brain membranes; assay type: cell membranes
Opioid receptors; mu & delta (Rattus norvegicus), sequence (P33533 whole entry, looked up): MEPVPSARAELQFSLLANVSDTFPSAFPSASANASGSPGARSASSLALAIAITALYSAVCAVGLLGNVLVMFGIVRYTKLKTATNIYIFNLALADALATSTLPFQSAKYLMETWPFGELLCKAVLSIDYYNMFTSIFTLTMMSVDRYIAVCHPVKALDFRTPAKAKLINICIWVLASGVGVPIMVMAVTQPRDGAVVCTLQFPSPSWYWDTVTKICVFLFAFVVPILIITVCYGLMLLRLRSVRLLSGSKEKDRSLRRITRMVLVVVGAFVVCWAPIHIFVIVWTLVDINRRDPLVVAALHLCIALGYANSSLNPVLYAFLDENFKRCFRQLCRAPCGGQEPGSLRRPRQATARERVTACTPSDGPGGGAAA
Opioid receptors; mu & delta (Rattus norvegicus), sequence (P33535 whole entry, looked up): as the sequence (P33535 whole entry) above

[8] = target: T1, Delta-type opioid receptor; assay: Displacement of [3H]DADLE from Opioid receptor delta 1 of rat brain membranes (DAMGO quenching mu receptor); assay type: cell membranes, Membrane
How it was run: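 Rat brain membranes labelled with [3H]DADLE. Incubation 3–4 h at 25 °C in 10 mM Tris-HCl pH 7.4 with 100 mM choline chloride, 3 mM MnCl2, 100 nM DAMGO (μ block) and protease inhibitors. Levallorphan 20 μM for nonspecific binding. 8–10 concentrations, duplicate runs.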

[9] = target: Delta-type opioid receptor (Mus musculus) (UniProt P32300); assay: Displacement of DPDPE from Opioid receptor delta 1 of mouse vas deferens (MVD)smooth muscle
Delta-type opioid receptor (Mus musculus), sequence (P32300 whole entry): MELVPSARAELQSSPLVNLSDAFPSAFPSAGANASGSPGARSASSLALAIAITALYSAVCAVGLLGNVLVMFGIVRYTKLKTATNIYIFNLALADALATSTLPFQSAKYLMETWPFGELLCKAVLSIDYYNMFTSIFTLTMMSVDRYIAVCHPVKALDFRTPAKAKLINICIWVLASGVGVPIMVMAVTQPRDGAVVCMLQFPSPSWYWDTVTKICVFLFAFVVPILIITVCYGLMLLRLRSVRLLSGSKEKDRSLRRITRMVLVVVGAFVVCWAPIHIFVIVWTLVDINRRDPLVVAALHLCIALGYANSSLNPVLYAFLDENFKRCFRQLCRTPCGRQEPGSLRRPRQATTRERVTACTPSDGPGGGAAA
How it was run: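 Mouse vas deferens (male ICR, 25–40 g) in Mg-free oxygenated Krebs at 37 °C, 0.5 g tension; transmural 0.1 Hz, 2-ms pulses, supramaximal voltage. Control DPDPE curve first; then 1 μM compound 30 min, 30 min wash, cumulative DPDPE curve (3-min steps) repeated. IC50 ratio = shifted/control IC50; Ke = [antagonist]/(ratio − 1); n ≥ 3.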

[10] = target: Delta-type opioid receptor (Mus musculus, UniProt P32300); assay: Partial agonist activity expressed as inhibition of contraction of mouse vas deferens (MVD) smooth muscle at 1 uM conc.; assay type: functional, tissue-based, Muscle tissue; how it was run: as §2
Delta-type opioid receptor (Mus musculus, UniProt P32300), sequence (P32300 whole entry): as above

T1 sequence (P33533 whole entry): as the sequence (P33533 whole entry, looked up) above

`Oc1ccc2c3c1OC1c4[nH]c5cc(Oc6ccccc6)ccc5c4C[C@@]4(O)[C@@H](C2)N(CC2CC2)CC[C@]314` (some centres not stated) gave a Ki [1] of 4.9 nM, a Selectivity ratio [2] of 0.8 and an IC50 (Cavia porcellus) of 2300 nM. It also gave a Ki [3] of 236 nM, a Selectivity ratio [4] of 37 and a Ki (Mu-type opioid receptor) of 235 nM. For the same molecule, the Ki [5] was 89.4 nM, the Ki [6] was 175 nM and the Selectivity ratio [7] was 37. The Ki [8] was 6.4 nM, the Ke [9] was 4.6 nM and the IC50 [10] was 3000 nM.
